These results are taken from ChEMBL document CHEMBL1127511, “Synthesis and antitumor activity of a series of [2-substituted-4,5-bis(aminomethyl)-1,3-dioxolane]platinum(II) complexes” (J Med Chem, 1994).

Experiment [1] has as its system KATO III stomach cancer cell line. Description: Cytotoxicity activity against human stomach adenocarcinoma cell lines KATO-III by using MTT assay. It counts as functional, cell-based. An outline of the steps:
(§1)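 Human stomach cancer lines in RPMI-1640 with 10% heat-inactivated FCS and penicillin/streptomycin, 37 °C, 5% CO2, seeded to stay in exponential growth. Compound added as 0.1–100.0 μg/mL solutions (stock, diluted 1:10 in well), triplicate, 4 days. MTT for 4 h, formazan dissolved in DMSO or acidified 2-propanol, read at 540 nm. IC50 from OD relative to control by probit analysis, ≥3 experiments.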

The next experiment concerns MKN-45. Description: Cytotoxicity activity against human stomach adenocarcinoma cell lines MKN-45by using MTT assay. It counts as functional, cell-based. Put shortly:
as §1
(In general: Formazan colour is commonly taken as a measure of viable cells.)

Another experiment concerns NCI-N87. Description: In vitro cytotoxicity activity against human stomach cancer cell lines NCI-N87. It counts as functional, cell-based. An outline of the steps: as §1
A further experiment relates to PC-9. Description: Cytotoxicity activity against human non-small cell lung adenocarcinoma cell lines PC-9 by using MTT assay. It counts as functional, cell-based.
In a further experiment the test system is PC-14. As to the kind of experiment: Cytotoxicity activity against human non-small cell lung adenocarcinoma cell lines PC-14 by using MTT assay. The format is functional, cell-based.
The test system of the next experiment is SNU1. Description: In vitro cytotoxicity activity against human stomach cancer cell lines SNU-1. The format is functional, cell-based. Put shortly: as §1
The subject of another experiment is SNU-16. As to the kind of experiment: In vitro cytotoxicity activity against human stomach cancer cell lines SNU-16. The format is functional, cell-based. An outline of the steps:
as §1

In another experiment the test system is SNU-5. As to the kind of experiment: In vitro cytotoxicity activity against human stomach cancer cell lines SNU-5. It counts as functional, cell-based. Put shortly: as §1
Experiment [2] deals with L1210. As to the kind of experiment: Antitumor activity against Cisplatin-Resistant L1210 Leukemia cells in mice at their respective dose at 1.5 mg/kg, ip, days. The format is functional, organism-based. More on the design: dose 1.5 mg/kg. Particulars: Mus musculus. An outline of the steps:
(§2)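 BDF1 male mice inoculated ip on day 0 with 1 × 10^6 viable (trypan blue-excluding) L1210 cells, or cisplatin-resistant L1210 cells, maintained by serial ip passage in DBA/2 mice. The resistant line came from continuous exposure to rising cisplatin and was passaged in DBA/2 mice given cisplatin 5 mg/kg ip on days 1 and 5. Drug ip on days 1, 5, 9; seven mice per dose; end day 50; %T/C from mean survival time.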

Experiment [3] concerns L1210. Description: Antitumor activity against Cisplatin-Resistant L1210 Leukemia cells in mice at their respective dose at 3.1 mg/kg, ip, days. The format is functional, organism-based. More on the design: dose 3.1 mg/kg. The settings on record: Mus musculus. Put shortly: as §2
For experiment [4], the system named is Mus musculus. As to the kind of experiment: The serum levels of blood urea nitrogen in mice after a single intraperitoneal at dose 6.0 mg/kg on day1. It counts as functional, organism-based. More on the design: dose 6 mg/kg. Put shortly: (§3)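 Male ICR mice, single ip dose on day 0 in 0.5% carboxymethylcellulose sodium in water, six per group. Blood drawn from the posterior vena cava under anesthesia on days 1, 4, 8. Serum obtained by centrifugation (1500g, 10 min) and run on a biochemistry analyzer. Values are mean ± SE.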

Experiment [5] relates to Mus musculus. As to the kind of experiment: The serum levels of blood urea nitrogen in mice after a single intraperitoneal at dose 6.0 mg/kg on day 4. The format is functional, organism-based. Details: dose 6 mg/kg. Put shortly:
as §3

The subject of experiment [6] is Mus musculus. Description: The serum levels of blood urea nitrogen in mice after a single intraperitoneal at dose 6.0 mg/kg on day 8. It counts as functional, organism-based. More on the design: dose 6 mg/kg. An outline of the steps:
as §3

Experiment [7] has as its system Mus musculus. Description: Antitumor activity against L1210 Leukemia cells in mice at their respective dose at 3.1 mg/kg, ip, days. The format is functional, organism-based. Details: dose 3.1 mg/kg. The settings on record: Leukemia cell. Put shortly: as §2
The subject of experiment [8] is L1210. As to the kind of experiment: Antitumor activity against L1210 Leukemia cells in mice at 6.25 mg/kg. The format is functional, organism-based. Details: dose 6.25 mg/kg. The settings on record: Mus musculus. Put shortly:
as §2

Experiment [9] has as its system Mus musculus. Description: Antitumor activity against L1210 Leukemia cells in mice at their respective dose at 1.5 mg/kg, ip, days. Details: dose 1.5 mg/kg. The format is functional, organism-based. Particulars: Leukemia cell. An outline of the steps: as §2
Experiment [10] relates to Mus musculus. Description: The serum levels of creatinine in mice after a single intraperitoneal at dose 6.0 mg/kg on day1. The format is functional, organism-based. More on the design: dose 6 mg/kg. An outline of the steps:
as §3

In experiment [11] the test system is Mus musculus. As to the kind of experiment: The serum levels of creatinine in mice after a single intraperitoneal at dose 6.0 mg/kg on day 4. The format is functional, organism-based. Details: dose 6 mg/kg. Put shortly: as §3
Experiment [12] deals with Mus musculus. Description: The serum levels of creatinine in mice after a single intraperitoneal at dose 6.0 mg/kg on day 8. It counts as functional, organism-based. More on the design: dose 6 mg/kg. An outline of the steps: as §3
The species entered for experiment [13] is Mus musculus. Description: Number of toxic deaths/number of animals tested. The format is functional, organism-based. An outline of the steps:
(§4)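 L1210-bearing BDF1 mice (1 × 10^6 cells ip, day 0), seven per dose group, treated ip on days 1, 5 and 9. Toxic deaths counted per group. Cures are animals without gross evidence of tumor on day 50, when experiments ended.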

The subject of experiment [14] is L1210. As to the kind of experiment: Antitumor activity against Cisplatin-Resistant L1210 Leukemia cells in mice at their respective dose at 100 mg/kg, ip, days. It counts as functional, organism-based. More on the design: dose 100 mg/kg. The settings on record: Mus musculus. An outline of the steps:
as §2

For experiment [15], the system named is L1210. Description: Antitumor activity against Cisplatin-Resistant L1210 Leukemia cells in mice at their respective dose at 25 mg/kg, ip, days. The format is functional, organism-based. More on the design: dose 25 mg/kg. Particulars: Mus musculus. Put shortly: as §2
Experiment [16] deals with L1210. As to the kind of experiment: Antitumor activity against Cisplatin-Resistant L1210 Leukemia cells in mice at their respective dose at 50 mg/kg, ip, days. It counts as functional, organism-based. Details: dose 50 mg/kg. The settings on record: Mus musculus. An outline of the steps: as §2
The test system of experiment [17] is Mus musculus. Description: The serum levels of blood urea nitrogen in mice after a single intraperitoneal at dose 150 mg/kg on day1. It counts as functional, organism-based. Details: dose 150 mg/kg. Put shortly: as §3
Experiment [18] relates to Mus musculus. As to the kind of experiment: The serum levels of blood urea nitrogen in mice after a single intraperitoneal at dose 150 mg/kg on day 4. It counts as functional, organism-based. More on the design: dose 150 mg/kg. An outline of the steps:
as §3

Experiment [19] relates to Mus musculus. As to the kind of experiment: The serum levels of blood urea nitrogen in mice after a single intraperitoneal at dose 150 mg/kg on day 8. The format is functional, organism-based. Details: dose 150 mg/kg. An outline of the steps: as §3
The subject of experiment [20] is L1210. As to the kind of experiment: Antitumor activity against L1210 Leukemia cells in mice at 25 mg/kg. The settings on record: Mus musculus. The format is functional, organism-based. Details: dose 25 mg/kg. An outline of the steps:
as §2

For experiment [21], the system named is L1210. Description: Antitumor activity against L1210 Leukemia cells in mice at 50 mg/kg. More on the design: dose 50 mg/kg. The settings on record: Mus musculus. It counts as functional, organism-based. An outline of the steps: as §2
For experiment [22], the system named is L1210. Description: Antitumor activity against L1210 (murine leukemia) cells in mice at 100 mg/kg i.p. The format is functional, organism-based. Details: dose 100 mg/kg. The settings on record: Mus musculus. Put shortly:
as §2

In experiment [23] the test system is L1210. As to the kind of experiment: Antitumor activity against L1210 Leukemia cells in mice at 12.5 mg/kg. More on the design: dose 12.5 mg/kg. The format is functional, organism-based. The settings on record: Mus musculus. Put shortly: as §2
For experiment [24], the system named is Mus musculus. As to the kind of experiment: The serum levels of creatinine in mice after a single intraperitoneal at dose 150 mg/kg on day1. The format is functional, organism-based. Details: dose 150 mg/kg. Put shortly:
as §3

In experiment [25] the test system is Mus musculus. Description: The serum levels of creatinine in mice after a single intraperitoneal at dose 150 mg/kg on day 4. Details: dose 150 mg/kg. It counts as functional, organism-based. Put shortly: as §3
Experiment [26] has as its system Mus musculus. Description: The serum levels of creatinine in mice after a single intraperitoneal at dose 150 mg/kg on day 8. The format is functional, organism-based. More on the design: dose 150 mg/kg. Put shortly: as §3
For experiment [27], the species on record is Mus musculus. As to the kind of experiment: Number of cures/number of animals tested; out of 7 mouse. It counts as functional, organism-based. An outline of the steps:
as §4

Experiment [28] is described as follows: Number of deaths/number of animals tested; out of 7 mouse. It counts as functional. An outline of the steps: as §4

Where “and” joins values, the source holds several entries; their conditions need not be identical. Equal values may be shown once.

The term IC50 denotes the concentration needed to halve the response being measured. A higher IC50 goes with weaker potency in that assay. One may read the T/C as the ratio of treated to control.

On to CARBOPLATIN [listing 1 of 2 here], for which the IC50 in [1] was found to be 10.5 µg/mL; in the experiment on MKN-45, 6.4 µg/mL; with NCI-N87, 153.38 µg/mL; in the experiment on PC-9, 19 µg/mL; in the experiment with PC-14 it was 5.8 µg/mL; in the experiment on SNU1, 37.78 µg/mL. Moreover, the IC50 is 34.02 µg/mL with SNU-16 and 10.75 µg/mL in the experiment with SNU-5.
As for CISPLATIN [listing 1 of 2 here], the T/C with L1210 [2] came to 86%; with L1210 [3] it was 109%; in the experiment with Mus musculus [7], 167%; in the experiment on L1210 [8], 82%; in the experiment with Mus musculus [9], 142%. Further, the BUN was 24.8 mg 100ml-1 in the experiment with Mus musculus [4], 43.1 mg 100ml-1 with Mus musculus [5] and 32.5 mg 100ml-1 in the experiment with Mus musculus [6]. The figures for the Creatinine in the experiment on Mus musculus [10], with Mus musculus [11] and in the experiment on Mus musculus [12] were 0.26 mg 100ml-1, 0.28 mg 100ml-1 and 0.4 mg 100ml-1, respectively. Also, the Ratio in the experiment filed under Mus musculus [13] is 5 and 2.
As for CARBOPLATIN [listing 2 of 2 here], the T/C in the experiment with L1210 [14] is 81%; in the experiment with L1210 [15], 98%; in the experiment on L1210 [16] it was 132%; in the experiment on L1210 [20], 148%; with L1210 [21], 196%; in the experiment with L1210 [8], 107%. In addition, the T/C in the experiment on L1210 [22] turned out to be 197%; with L1210 [23] it was 125%. Moreover, the BUN in the experiment on Mus musculus [17] amounted to 24.4 mg 100ml-1; in the experiment with Mus musculus [18], 21.1 mg 100ml-1; in the experiment with Mus musculus [19], 28.6 mg 100ml-1. Also, the Creatinine in the experiment with Mus musculus [24] came to 0.25 mg 100ml-1; in the experiment on Mus musculus [25], 0.19 mg 100ml-1; with Mus musculus [26], 0.31 mg 100ml-1. In addition, the Ratio in the experiment listed under Mus musculus [27] was 1 and 2; in [28], 2; in the experiment filed under Mus musculus [13] it was 1.
For CISPLATIN [listing 2 of 2 here], the half-inhibitory concentration (IC50) in [1] stood at 0.83 µg/mL; in the experiment on MKN-45 it was 0.51 µg/mL; with NCI-N87, 13.73 µg/mL; in the experiment with PC-9, 1.03 µg/mL; with PC-14 it was 0.77 µg/mL; with SNU1 it was 2.9 µg/mL. For the same sequence, the IC50 with SNU-16 turned out to be 2.83 µg/mL; in the experiment with SNU-5, 1.29 µg/mL.
